{"data": "Measurements pooled from the literature", "target": "Fibroblast growth factor receptor 4 (FGFR4, Homo sapiens, UniProt P22455)"}
{"SMILES": "N[C@H]1CCN(c2nccc(-c3cnn4ncccc34)n2)C1", "effect on": "binding", "concentration": "1 µM", "remaining binding": "100%"}
{"SMILES": "CS(=O)(=O)c1cc(C2(NC(=O)c3cncc4c3cnn4-c3ccc(F)cc3)CC2)ccn1", "effect on": "cell-free assay", "technique": "competition with immobilised ligand", "concentration": "1 µM", "remaining binding": "74%"}
{"SMILES": "c1cnn2ncc(-c3ccnc(N4CCC45COC5)n3)c2c1", "effect on": "binding", "concentration": "1 µM", "remaining binding": "91%"}
{"SMILES": "O=C(NCC1CCOCC1)c1n[nH]cc1NC(=O)c1c(F)cccc1F", "effect on": "binding", "technique": "competition with immobilised ligand", "concentration": "1 µM", "remaining binding": "100%"}
{"SMILES": "c1cncc(-c2cccc(Nc3nccc(NC4CCCCC4)n3)c2)c1", "effect on": "binding", "technique": "competition with immobilised ligand", "concentration": "10 µM", "remaining binding": "94%"}
{"SMILES": "C=CC(=O)N1CCC(C(=O)NCC(=O)N2CCN(c3nc(-c4cnc(N)nc4C(F)F)nc(N4CCOCC4)n3)CC2)CC1", "effect on": "binding", "technique": "competition with immobilised ligand", "concentration": "1 µM", "remaining binding": "100%"}
{"SMILES": "CN(C(=O)c1ccccc1)c1cc(N(C)c2ccc3c(c2)CCc2ccc(C(=O)NCCN4CCOCC4)cc2C3=O)ccc1F", "effect on": "cell-free assay", "technique": "competition with immobilised ligand", "concentration": "1 µM", "remaining binding": "100%"}
{"SMILES": "Nc1ncc2c(n1)-c1c([nH]c3ccc(C#CC4CC4)cc13)CCCC2", "effect on": "binding", "technique": "competition with immobilised ligand", "concentration": "1 µM", "remaining binding": "98%"}
{"SMILES": "COc1cnc(Nc2cccc(S(N)(=O)=O)c2)nc1N1CCN(c2ccccc2)CC1", "effect on": "binding", "technique": "competition with immobilised ligand", "concentration": "1 µM", "remaining binding": "98%"}
{"SMILES": "CCc1ccccc1C(=O)Nc1n[nH]c2c(C)c(F)c(C3C(C#N)=C(C)N(C)C(C)=C3C#N)cc12", "effect on": "cell-free assay", "technique": "competition with immobilised ligand", "concentration": "1 µM", "remaining binding": "100%"}
{"SMILES": "O=C(c1ccc(Nc2nccc(-c3cc4ccccc4s3)n2)cc1)N1CCC(N2CCCC2)CC1", "effect on": "binding", "technique": "competition with immobilised ligand", "concentration": "1 µM", "remaining binding": "99%"}
{"SMILES": "CN(c1nccc(-c2cnn3ncccc23)n1)C1CC1", "effect on": "binding", "concentration": "1 µM", "remaining binding": "99%"}
{"SMILES": "CNC(=O)[C@@H]1CC[C@@H](n2c(-c3ccc4cnccc4c3)nc3ccc(C(=O)NCc4cccc(C(N)=O)c4)cc32)C1", "effect on": "binding", "technique": "competition with immobilised ligand", "concentration": "1 µM", "remaining binding": "100%"}
{"SMILES": "CN(C)c1ncc(F)c(-c2cnn3ncccc23)n1", "effect on": "binding", "concentration": "1 µM", "remaining binding": "100%"}
{"SMILES": "CN(c1ccnc(CNc2nc(Nc3ccc4c(c3)CC(=O)N4)ncc2C(F)(F)F)n1)S(C)(=O)=O", "effect on": "cell-free assay", "technique": "competition with immobilised ligand", "concentration": "1 µM", "remaining binding": "83%"}
{"SMILES": "F[C@@H]1CCN(c2nccc(-c3cnn4ncccc34)n2)C1", "effect on": "binding", "concentration": "1 µM", "remaining binding": "100%"}
{"SMILES": "C[C@@H]1CN(c2cc(-c3nn(C)c4ccc(OC5(C)CC5)cc34)ncn2)C[C@H](C)O1", "effect on": "cell-free assay", "technique": "competition with immobilised ligand", "concentration": "1 µM", "remaining binding": "100%"}
{"SMILES": "O=C(c1ccc(Nc2ncc(Cl)c(-c3ccc(Cl)s3)n2)cc1)N1CCC(N2CCCC2)CC1", "effect on": "binding", "technique": "competition with immobilised ligand", "concentration": "1 µM", "remaining binding": "60%"}
{"SMILES": "O=C(NS(=O)(=O)c1ccc(NCC2CCOCC2)c([N+](=O)[O-])c1)c1ccc(N2CCN(Cc3ccc(C(F)(F)F)cc3-c3ccc(Cl)cc3)CC2)cc1Oc1cnc2[nH]ccc2c1", "effect on": "cell-free assay", "technique": "competition with immobilised ligand", "concentration": "1 µM", "remaining binding": "96%"}
{"SMILES": "O=C(NCCCN1CCOCC1)c1ccc(Nc2nccc(-c3cc4ccccc4s3)n2)cc1", "effect on": "binding", "technique": "competition with immobilised ligand", "concentration": "1 µM", "remaining binding": "91%"}
{"SMILES": "C[C@@H]1CCN(c2nccc(-c3cnn4ncccc34)n2)C1", "effect on": "binding", "concentration": "1 µM", "remaining binding": "100%"}
{"SMILES": "CS(=O)(=O)NCC[C@H](NC(=O)c1cncc2c1cnn2-c1ccc(F)cc1)c1ccnc(S(C)(=O)=O)c1", "effect on": "cell-free assay", "technique": "competition with immobilised ligand", "concentration": "1 µM", "remaining binding": "100%"}
